Five compounds from ChEMBL document CHEMBL5053511, “Discovery of a Novel BCL-XL PROTAC Degrader with Enhanced BCL-2 Inhibition” (J Med Chem, 2021) can be followed below.

Activity calls are given as the source filed them. The calls are words filed in the database; no cut-off is given here.

One assay concerns Platelet. The assay can be described thus: Cytotoxicity against platelets in human PRP assessed as reduction in cell viability measured after 48 hrs by MTS assay. It counts as cell-based. Summed up: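 Washed human platelets from PRP were kept in HEPES Tyrode's buffer with 1 µM PGE1 and 0.2 units/mL apyrase at 2×10^8/mL.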
A general note: Tetrazolium assays rely on reduction of a dye to a coloured formazan, in cell work by metabolically active cells.

Assay [1] addresses T1, von Hippel-Lindau disease tumor suppressor/Bcl-2-like protein 1 (Homo sapiens, UniProt Q07817+P40337). Kind of assay: Binding affinity to VHL/ BCL-XL in human RS4-11 cells assessed as ternary complex formation at up to 300 nM measured after 12 hrs by immunoprecipitation assay. Format: cell-based.
Target sequence in this assay (P40337 whole entry, looked up): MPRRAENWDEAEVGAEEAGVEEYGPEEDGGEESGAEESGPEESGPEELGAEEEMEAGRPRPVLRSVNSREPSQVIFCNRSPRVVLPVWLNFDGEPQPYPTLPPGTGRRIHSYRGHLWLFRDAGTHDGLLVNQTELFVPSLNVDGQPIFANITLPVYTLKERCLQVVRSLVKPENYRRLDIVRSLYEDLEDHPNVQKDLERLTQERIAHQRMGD
Target sequence in this assay (Q07817 whole entry, looked up): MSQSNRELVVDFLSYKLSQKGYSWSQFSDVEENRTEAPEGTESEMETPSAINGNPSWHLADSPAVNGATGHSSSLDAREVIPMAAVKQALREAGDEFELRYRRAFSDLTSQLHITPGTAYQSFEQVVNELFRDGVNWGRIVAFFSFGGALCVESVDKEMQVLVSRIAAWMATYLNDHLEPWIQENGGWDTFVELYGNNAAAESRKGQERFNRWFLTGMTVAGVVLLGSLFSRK
Assay [2] concerns the target T2, von Hippel-Lindau disease tumor suppressor/Apoptosis regulator Bcl-2 (Homo sapiens) (UniProt P10415+P40337). Kind of assay: Binding affinity to VHL/BCL-2 in human RS4-11 cells assessed as ternary complex formation at up to 300 nM measured after 12 hrs by immunoprecipitation assay. Format: cell-based.
Assay [3] has as its target T1, von Hippel-Lindau disease tumor suppressor/Bcl-2-like protein 1. The assay can be described thus: Binding affinity to VHL/ BCL-XL in human RS4-11 cells assessed as ternary complex formation at up to 300 nM measured after 12 hrs in presence of VHL-032 by immunoprecipitation assay. It counts as cell-based.
Target sequence in this assay (P40337 whole entry, looked up): as the sequence (P40337 whole entry, looked up) above
Target sequence in this assay (Q07817 whole entry, looked up): as the sequence (Q07817 whole entry, looked up) above
For assay [4] the target is unchanged. Kind of assay: Protac activity at VHL/BCL-XL in human RS4-11 cells assessed as decrease in BCL-XL protein level by densitometric analysis. It counts as cell-based. The method, boiled down:
(§1)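 MOLT-4 or RS4;11 cells were treated at a range of concentrations for 16 h. BCL-XL was immunoblotted with β-actin loading control, and band densitometry was normalised to β-actin. Mean ± SD of three independent experiments in triplicate.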
Target sequence in this assay (Q07817 whole entry): as the sequence (Q07817 whole entry, looked up) above
Target sequence in this assay (P40337 whole entry): as the sequence (P40337 whole entry, looked up) above

The target is the same in assay [5]. Kind of assay: Protac activity at VHL/BCL-XL in human MOLT-4 cells assessed as decrease in BCL-XL protein level by densitometric analysis. It counts as cell-based. Summed up:
as §1
Target sequence in this assay (Q07817 whole entry): as the sequence (Q07817 whole entry, looked up) above
Target sequence in this assay (P40337 whole entry): as the sequence (P40337 whole entry, looked up) above

Assay [6] has the same target. The assay can be described thus: Protac activity at VHL/BCL-XL in human MOLT-4 cells assessed as induction of BCL-XL degradation measured after 16 hrs by Western blot analysis. Format: cell-based. Summed up: as §1
Target sequence in this assay (Q07817 whole entry): as the sequence (Q07817 whole entry, looked up) above
Target sequence in this assay (P40337 whole entry): as the sequence (P40337 whole entry, looked up) above
Assay [7] relates to RS4-11. Kind of assay: Cytotoxicity against human RS4-11 cells assessed as reduction in cell viability measured after 48 hrs by MTS assay. The settings on record: RS4-11, 48 h. Format: functional, cell-based.
The test system of the next assay is MOLT-4. Kind of assay: Cytotoxicity against human MOLT-4 cells assessed as reduction in cell viability measured after 48 hrs by MTS assay. Format: functional, cell-based. Particulars: MOLT-4, 48 h.
For assay [8], the target named is T1, von Hippel-Lindau disease tumor suppressor/Bcl-2-like protein 1. The assay can be described thus: Binding affinity to Halo-tagged VHL/HiBiT-tagged BCL-XL (unknown origin) expressed in HEK293T cells assessed as ternary complex formation at up to 100000 nM measured after 6 hrs by NanoBRET assay. It counts as cell-based. The method, boiled down: (§2)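 NanoBRET in live HEK 293T cells. Cells were transfected with HaloTag-VHL (1 µg), HiBit-BCL-XL or HiBit-BCL-2 (10 ng) and LgBit (10 ng). After 24 h they were seeded at 2×10^4 per well in Opti-MEM with 4% FBS, with or without HaloTag 618 ligand, and held overnight. Serial compound doses were given for 6 h at 37 °C, then Nano-Glo substrate was added and mBRET ratios read. Mean ± s.e.m. of two experiments in triplicate.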
Target sequence in this assay (P40337 whole entry, looked up): as above
Target sequence in this assay (Q07817 whole entry, looked up): as the sequence (Q07817 whole entry, looked up) above
Background: With HiBiT, luminescence reflects the tagged protein that the partner subunit can reach.

Assay [9] addresses T2, von Hippel-Lindau disease tumor suppressor/Apoptosis regulator Bcl-2 (Homo sapiens). Kind of assay: Binding affinity to Halo-tagged VHL/HiBiT-tagged BCL-2 (unknown origin) expressed in HEK293T cells assessed as ternary complex formation at up to 100000 nM measured after 6 hrs by NanoBRET assay. Format: cell-based. Summed up: as §2
The subject of assay [10] is RS4-11. The assay can be described thus: Cytotoxicity against human RS4-11 cells assessed as reduction in cell viability measured after 48 hrs in presence of VHL-032 by MTS assay. Format: functional, cell-based. Particulars: RS4-11, 48 h. Summed up:
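RS4;11 cells were pretreated with 10 µM VHL-032, then exposed to compound for 48 h. Viability was read by MTS; three independent experiments in triplicate.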

The target in a further assay is Bcl-2-like protein 1 (Homo sapiens, UniProt Q07817). Kind of assay: Displacement of biotin-tagged LWAAQRYGRELRRMSDEFEGSFKGL from human BCL-XL expressed in Escherichia coli measured after 2 hrs by AlphaScreen assay. Summed up:
(§3)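 AlphaScreen displacement, run with or without VCB. Anti-His acceptor beads were added for 1 h at room temperature, then streptavidin donor beads for 30 min in the dark. Ki was fitted by one-site competitive model from peptide concentration and measured Kd values; reported as mean ± SD of at least two experiments in triplicate.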

Assay [11] deals with Apoptosis regulator Bcl-2 (Homo sapiens, UniProt P10415). The assay can be described thus: Displacement of biotin-tagged MRPEPATIAQELRRIGDEFNA from C-terminal His-tagged human BCL-2 (1` to 211 residues) expressed in Escherichia coli measured after 2 hrs by AlphaScreen assay. The method, boiled down: as §3
(In general: Alpha assays give light when donor and acceptor beads are brought close together.)

The nature of assay [12]: Binding affinity to human BCL-XL expressed in Escherichia coli/recombinant human VHL (54 to end residues) fused to human N-terminal GST-tagged elongin-C/elongin -B/N-terminal His-tagged CUL2/Rbx1 expressed in baculovirus infected Sf21 insect cells measured after 2 hrs by AlphaScreen assay. Summed up: (§4)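 AlphaScreen displacement, run with or without VCB. Biotin-Bim (80 nM, for BCL-2) or biotin-Bad (16 nM, for BCL-XL) was combined with serially diluted compound and 6×His protein in 25 mM HEPES pH 7.5, 100 mM NaCl, 0.1% BSA, 0.005% Tween 20. Anti-His acceptor beads were added for 1 h at room temperature, then streptavidin donor beads for 30 min in the dark. Ki was fitted by one-site competitive model from peptide concentration and measured Kd values; reported as mean ± SD of at least two experiments in triplicate.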

The nature of assay [13]: Binding affinity to C-terminal His-tagged human BCL-2 (1 to 211 residues) expressed in Escherichia coli/recombinant human VHL (54 to end residues) fused to human N-terminal GST-tagged elongin-C/elongin -B/N-terminal His-tagged CUL2/Rbx1 expressed in baculovirus infected Sf21 insect cells measured after 2 hrs by AlphaScreen assay. The method, boiled down: as §4
Assay [14] is described as follows: Binding affinity to human BCL-XL expressed in Escherichia coli/recombinant human VHL (54 to end residues) fused to human N-terminal GST-tagged elongin-C/elongin -B/N-terminal His-tagged CUL2/Rbx1 expressed in baculovirus infected Sf21 insect cells assessed as ternary complex formation at up to 100000 nM measured after 30 mins by AlphaLISA assay. Summed up:
(§5)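 Cell-free ternary complex AlphaLISA: 6×His-tagged BCL-XL, BCL-2 or MCL-1 (20 nM) mixed with serially diluted compound (4× dilution) and GST-VCB (20 nM) in 25 mM HEPES pH 7.5, 100 mM NaCl, 0.1% BSA, 0.005% Tween 20. After 30 min at room temperature, glutathione donor beads were added for 15 min, then anti-His acceptor beads for 45 min in the dark. Luminescence was plotted against log compound concentration.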

Assay [15] can be described thus: Binding affinity to C-terminal His-tagged human BCL-2 (1 to 211 residues) expressed in Escherichia coli/recombinant human VHL (54 to end residues) fused to human N-terminal GST-tagged elongin-C/elongin -B/N-terminal His-tagged CUL2/Rbx1 expressed in baculovirus infected Sf21 insect cells assessed as ternary complex formation at up to 100000 nM measured after 30 mins by AlphaLISA assay. The method, boiled down: as §5

T2 sequence (P10415 whole entry, looked up): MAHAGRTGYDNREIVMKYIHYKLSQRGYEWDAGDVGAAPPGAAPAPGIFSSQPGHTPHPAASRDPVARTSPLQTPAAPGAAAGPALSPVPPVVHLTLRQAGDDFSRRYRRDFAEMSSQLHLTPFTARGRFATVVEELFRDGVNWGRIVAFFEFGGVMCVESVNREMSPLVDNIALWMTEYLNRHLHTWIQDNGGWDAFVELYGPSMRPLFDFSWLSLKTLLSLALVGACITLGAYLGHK
T2 sequence (P40337 whole entry, looked up): as the sequence (P40337 whole entry, looked up) above
Apoptosis regulator Bcl-2, sequence (P10415 whole entry): as the sequence (P10415 whole entry, looked up) above
Bcl-2-like protein 1, sequence (Q07817 whole entry): as the sequence (Q07817 whole entry, looked up) above

Consider `CC1(C)CCC(c2ccc(Cl)cc2)=C(CN2CCN(c3ccc(C(=O)NS(=O)(=O)c4ccc(N[C@H](CCN5CCOCC5)CSc5ccccc5)c(S(=O)(=O)C(F)(F)F)c4)cc3)CC2)C1` [NAVITOCLAX], for which, in the assay on Platelet, the IC50 is 325 nM. The outcome in [1] and in assay [2] was Active. The outcome in assay [3] was inactive.
Take `Cc1ncsc1-c1ccc([C@H](C)NC(=O)[C@@H]2C[C@@H](O)CN2C(=O)[C@@H](NC(=O)CCCCCCCCC(=O)NCC2(C)CCC(c3ccc(Cl)cc3)=C(CN3CCN(c4ccc(C(=O)NS(=O)(=O)c5ccc(N[C@H](CCN6CCOCC6)CSc6ccccc6)c(S(=O)(=O)C(F)(F)F)c5)cc4)CC3)C2)C(C)(C)C)cc1` (stereo not given in full): the IC50 stood at 2900 nM in the assay on Platelet, 23.3 nM in the assay with RS4-11 [7], 32.1 nM in the assay with MOLT-4 and 481 nM in the assay on RS4-11 [10]. Also, the DC50 in [4] came to 22.6 nM; in [5] it was 31.6 nM; in assay [6] it was 27.2 nM. The result in [8] and in assay [9] was Active.
Turning to `Cc1ncsc1-c1ccc([C@H](C)NC(=O)[C@@H]2C[C@@H](O)CN2C(=O)[C@@H](NC(=O)CCCCCC(=O)NCC2(C)CCC(c3ccc(Cl)cc3)=C(CN3CCN(c4ccc(C(=O)NS(=O)(=O)c5ccc(N[C@H](CCN6CCOCC6)CSc6ccccc6)c(S(=O)(=O)C(F)(F)F)c5)cc4)CC3)C2)C(C)(C)C)cc1` (stereo not given in full), the IC50 in the assay with MOLT-4 was 307 nM.
`Cc1ncsc1-c1ccc([C@H](C)NC(=O)[C@@H]2C[C@@H](O)CN2C(=O)[C@@H](NC(=O)CCCCCCCCCC(=O)NCC2(C)CCC(c3ccc(Cl)cc3)=C(CN3CCN(c4ccc(C(=O)NS(=O)(=O)c5ccc(N[C@H](CCN6CCOCC6)CSc6ccccc6)c(S(=O)(=O)C(F)(F)F)c5)cc4)CC3)C2)C(C)(C)C)cc1` (stereo not given in full): the IC50 in the assay with RS4-11 [7] was determined as 29.2 nM; with MOLT-4 it was 74.6 nM.
Turning to `Cc1ncsc1-c1ccc([C@H](C)NC(=O)[C@@H]2C[C@@H](O)CN2C(=O)[C@@H](NC(=O)CCCCCCCCC(=O)NC[C@@]2(C)CCC(c3ccc(Cl)cc3)=C(CN3CCN(c4ccc(C(=O)NS(=O)(=O)c5ccc(N[C@H](CCN6CCOCC6)CSc6ccccc6)c(S(=O)(=O)C(F)(F)F)c5)cc4)CC3)C2)C(C)(C)C)cc1`, the half-inhibitory concentration (IC50) came out at 9850 nM in the assay with Platelet, 418 nM with RS4-11 [7], 170 nM with MOLT-4 and 1040 nM in the assay on RS4-11 [10]. Moreover, the DC50 in assay [4] amounted to 75.2 nM; in [5], 127 nM. Further, the Ki at Bcl-2-like protein 1 turned out to be 2.75 nM. In addition, the results for the Kd in [11], in assay [12] and in assay [13] were 1.47 nM, 0.64 nM and 0.55 nM, respectively. Also, the result in [14], in assay [15], in assay [8] and in [9] was Active.

As a reminder, the IC50 is the concentration that inhibits the measured activity by half. As a reminder, the Ki is the dissociation constant of the complex between target and ligand, obtained from inhibition or displacement. By Kd is commonly meant the concentration at which binding is half-saturated.
